Screening results as filed in PubChem.
MEKK2 WT-MEK5: raises or lowers MEK5 binding to wildtype human MEKK2 PB1 domain; binding response (% of control), % at 10 µM; Q9Y2U5; bead flow cytometry, Alexa488-MEK5 binding to MEKK2 WT; actives lie on both sides; AID 1531; 290,000 tested, 1.1% active; in the data active means binding response below about 67% or above about 130%
MEKK2mut PB1 HTS: signal of MEK5 binding to mutant human MEKK2 PB1 domain. bead flow cytometry, Alexa488-MEK5 binding to MEKK2 mutant. percent response, % at 10 µM. 290,000 tested, 0.35% active. AID 1530; in the data active means percent response above about 24%, passing the limit was not always enough
Apaf1 inhib: inhibitors of human Apaf-1 apoptosome; 330,000 tested, 0.71% active; inhibition, % at 20 µM; O14727; reconstituted apoptosome caspase-3 activity, DEVD-Rh110 fluorescence; AID 489030; active means inhibition of at least 40% at 20 µM;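 further: plate controls were DMSO wells for no effect and DEVD-CHO caspase inhibitor wells for full effect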
Target sequence (O14727 whole entry, looked up): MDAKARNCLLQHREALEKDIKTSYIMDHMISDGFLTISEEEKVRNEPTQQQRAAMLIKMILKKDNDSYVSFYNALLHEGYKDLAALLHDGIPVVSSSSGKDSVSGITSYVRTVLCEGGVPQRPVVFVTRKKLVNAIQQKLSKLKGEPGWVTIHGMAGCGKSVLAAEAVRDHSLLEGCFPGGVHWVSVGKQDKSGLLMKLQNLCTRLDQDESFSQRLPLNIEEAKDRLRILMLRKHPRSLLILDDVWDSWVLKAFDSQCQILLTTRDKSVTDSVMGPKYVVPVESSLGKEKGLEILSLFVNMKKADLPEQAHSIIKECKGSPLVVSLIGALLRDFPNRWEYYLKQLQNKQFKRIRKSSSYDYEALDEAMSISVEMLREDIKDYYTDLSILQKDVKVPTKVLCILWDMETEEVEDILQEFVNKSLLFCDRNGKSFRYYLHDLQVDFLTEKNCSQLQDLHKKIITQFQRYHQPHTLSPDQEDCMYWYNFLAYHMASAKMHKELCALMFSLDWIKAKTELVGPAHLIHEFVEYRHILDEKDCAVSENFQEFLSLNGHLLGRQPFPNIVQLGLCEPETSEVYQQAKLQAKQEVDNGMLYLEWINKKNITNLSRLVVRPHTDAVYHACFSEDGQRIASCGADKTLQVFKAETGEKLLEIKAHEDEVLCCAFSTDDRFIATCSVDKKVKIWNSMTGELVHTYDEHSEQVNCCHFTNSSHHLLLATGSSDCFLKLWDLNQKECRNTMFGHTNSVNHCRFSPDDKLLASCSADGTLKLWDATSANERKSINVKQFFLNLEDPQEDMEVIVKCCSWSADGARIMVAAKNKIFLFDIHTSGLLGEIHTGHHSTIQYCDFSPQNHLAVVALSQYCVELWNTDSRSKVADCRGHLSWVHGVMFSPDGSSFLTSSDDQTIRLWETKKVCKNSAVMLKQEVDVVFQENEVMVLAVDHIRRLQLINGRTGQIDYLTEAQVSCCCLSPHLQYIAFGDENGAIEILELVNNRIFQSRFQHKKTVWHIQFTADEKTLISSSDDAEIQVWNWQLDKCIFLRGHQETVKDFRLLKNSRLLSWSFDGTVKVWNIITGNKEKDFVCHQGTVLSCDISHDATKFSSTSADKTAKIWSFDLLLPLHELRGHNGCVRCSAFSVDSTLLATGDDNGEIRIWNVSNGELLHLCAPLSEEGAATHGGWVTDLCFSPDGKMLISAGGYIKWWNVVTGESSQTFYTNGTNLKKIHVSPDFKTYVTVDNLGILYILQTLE
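System – cell-free apoptosome with Apaf-1, procaspase-3 and caspase-9 · Buffer or medium – pH 7.5 Hepes buffer with CHAPS, BSA, DTT · Also added – cytochrome c with DEVD-Rh110 · Times – 30 min compound preincubation, 50 min activation, room temperature · Technique – Rh110 fluorescence intensity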
UBC13 inh: blocks human UBC13 polyubiquitin chain formation; TR-FRET; 330,000 tested, 0.47% active; inhibition, % at 20 µM; AID 485273; in the data active means inhibition above about 45%, passing the limit was not always enough
MEKK3 PB1 HTS: modulators (inhibitors or enhancers) of MEK5 binding to human MEKK3 PB1 domain | bead-based flow cytometry, Alexa488-MEK5 binding to MEKK3; actives lie on both sides; 0 = blocked by unlabeled MEK5, 100 = vehicle | binding response (% of control), % at 10 µM | 290,000 tested, 1.4% active | AID 1529;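 active means binding response more than 3 SD above or below the average of its plate-row segment, actives on both sides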;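 further: Alexa488 bead fluorescence after subtracting the streptavidin-only scavenger bead signal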
DSG3 Ab inh: human desmoglein-3 autoantibody binding inhibition | DSG3-coupled beads, scFv-anti-DSG3-GFP binding, flow cytometry; active compounds read low | 310,000 tested, 0.48% active | P32926 | binding (percent of control), % at 10 µM;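 active means binding more than 3 SD below its plate's average and above zero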;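 further: hits lower antibody fragment binding to DSG3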
MEKK2wt confirm: raises or lowers MEK5 binding to wildtype human MEKK2, retest | bead flow cytometry, Alexa488-MEK5 binding to MEKK2 WT; actives lie on both sides | 5,900 tested, 2.4% active | binding response (% of control), % at 10 µM | AID 1892 | shares compounds with MEKK3 PB1 HTS; in the data active means binding response below about 16% or above about 210%; inactive means in between
MEKK2mut confirm: signal of MEK5 binding to mutant human MEKK2, retest | percent response, % at 10 µM | AID 1893 | bead flow cytometry, Alexa488-MEK5 binding to MEKK2 mutant | shares compounds with MEKK3 PB1 HTS | 5,900 tested, 2% active; in the data active means percent response mostly above about 71%, no sharp cut-off; inactive means mostly below about 38%;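 further: higher means compound restores mutant binding toward wildtype level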
MEKK3 confirm: MEKK3-MEK5 PB1 inhibition, single concentration confirmation; shares compounds with MEKK3 PB1 HTS; bead flow cytometry, Alexa488-MEK5 binding to MEKK3; active compounds read low; binding response (% of control), % at 10 µM; 5,900 tested, 1.8% active;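 active means binding response below 72% of control, or above a set upper limit, though filed actives all read lower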;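 further: 100% = DMSO only wells and 0% = binding blocked by excess unlabeled MEK5; lower values mean stronger disruption of MEK5 binding to MEKK3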
* = called active by the depositor; / = no result given; [ ] = dose if it differs, or a comment. An excerpt weighted towards active compounds, which were near 3.2% of everything screened.

SMILES	MEKK2 WT-MEK5	MEKK2mut PB1 HTS	Apaf1 inhib	UBC13 inh	MEKK3 PB1 HTS	DSG3 Ab inh	MEKK2wt confirm	MEKK2mut confirm	MEKK3 confirm
Cc1ccc(-c2nc3ncccc3o2)cc1NC(=O)C(C)C	108	6	-8	-2	103	102	/	/	/
CCn1c(COc2ccc(=O)n(-c3ccccc3)n2)n[nH]c1=S	117	4	-16	4	129*	98	89	-8	94
CSCCC(NS(=O)(=O)c1ccccc1F)C(=O)NNC(=O)c1csc(N2CCOCC2)n1 (stereo not drawn)	/	/	0	-6	/	100	/	/	/
CN=C(Nc1cc(C)nn1CCC#N)c1ccccc1	104	4	2	-10	100	73	/	/	/
Oc1ccc(-n2cnnn2)cc1	77	-5	-2	3	71*[inhibitor]	95	104	9	105
CC(C)NCC(O)COc1ccc2c(c1)CCC2 (stereo not drawn)	108	1	-2	8	140*	110	95	-3	90
CNC(=O)c1cc2ccccc2o1	119	7	10	-5	124*	97	91	-6	90
CC(C)NC(=O)CN1C(=O)c2cccc3cccc1c23	105	5	-12	-3	103	103	/	/	/
CCC(C)NC(=O)CCC(=O)Nc1ccc2nc(N3CC(C)CC(C)C3)cc(C)c2c1 (stereo not drawn)	9.0*	90*	-9	21	103	102	104	-8	100
c1cc(Nc2ncnc3sccc23)cc(-c2nnc3n2CCCCC3)c1	-1.0*[inhibitor]	-17	12	9	-1.0*[inhibitor]	106	107	4	103
Clc1ccccc1/C=N/NC1=Nc2cccc3cccc1c23	102	2	12	-92	106	106	/	/	/
O=C(N/N=C\c1cn[nH]c1-c1ccc(Cl)cc1)c1cccs1	60*[inhibitor]	-30	-24	5	71*[inhibitor]	87	108	13	108
CC1CN=C(NS(=O)(=O)c2ccccc2)N1 (stereo not drawn)	/	/	/	/	/	110	/	/	/
Cc1cc(C(=O)c2ccc(Cl)cc2)c(NC(=O)CCl)s1	108	1	26	6	135*	103	101	3	103
COc1ccc(-c2noc(CCC(=O)Nc3ccc(C)c(C)c3)n2)cc1	-7.0*[inhibitor]	-22	-4	13	0.0*[inhibitor]	80	106	1	100
COc1ccc2nc(NC(=O)Cn3cnc4ccccc4c3=O)sc2c1	49*[inhibitor]	-31	-6	-2	68*[inhibitor]	100	102	2	100
Cc1cccc(S(=O)(=O)Nc2cccc3c2C(=O)c2ccccc2-3)c1	98	1	22	-22	99	94	/	/	/
Cc1cc(C)c(N(CC(=O)NC(C)(C)C)C(=O)CNC(=O)c2cccs2)c(C)c1	82	-10	10	-3	95	/	/	/	/
N#Cc1c(NC(=O)CSc2nc(N)cc(=O)[nH]2)sc2c1CCCC2	2.0*[inhibitor]	-13	5	11	1.0*[inhibitor]	97	95	1	101
CC(C)C(OC(=O)C1=Cc2ccccc2OC1)C(=O)NC1CCCC1 (stereo not drawn)	109	3	0	3	131*	103	83	-8	96
Cc1nc2scc(C)n2c(=O)c1S(=O)(=O)NCC1CCN(Cc2ccc(F)cc2)CC1	111	1	3	-3	97	/	/	/	/
O=C(c1cc(COc2cccc(C(F)(F)F)c2)on1)N1CCC(Oc2cccnc2)CC1	101	0	17	-6	97	102	/	/	/
FC(F)(F)c1ccccc1NC(=S)Nn1cnnc1	108	6	-4	-2	105	113	/	/	/
COC(=O)c1[nH]c2cc(C)ccc2c1NC(=O)CN1CCN(c2ccccc2OC)CC1	97	9	14	1	100	105	/	/	/
O=C(NCCc1c[nH]c2ccccc12)C(=O)NCC(c1ccco1)N1CCN(c2ccccc2)CC1 (stereo not drawn)	104	-1	5	2	100	/	/	/	/
SMILES	MEKK2 WT-MEK5	MEKK2mut PB1 HTS	Apaf1 inhib	UBC13 inh	MEKK3 PB1 HTS	DSG3 Ab inh	MEKK2wt confirm	MEKK2mut confirm	MEKK3 confirm
COc1cccc(OCC(O)CN2CCC(CN3C(=O)c4cccc5cccc(c45)C3=O)CC2)c1 (stereo not drawn)	156*	-3	11	26	115	102	115	11	100
Nc1nnc(SCC(=O)NC23CC4CC(CC(C4)C2)C3)s1	39*[inhibitor]	-18	-6	-8	41*[inhibitor]	99	110	5	103
N=c1oc2ccc3ccccc3c2cc1-c1nc(-c2ccccc2)cs1	96	-1	/	/	146*	106	94	-6	94
CCOC(=O)N1CCN(C2CCCN(C(=O)c3ccccc3N(C)C)C2)CC1 (stereo not drawn)	107	5	5	3	102	105	/	/	/
O=S(=O)(/N=C(\c1ccc(F)cc1)N1CCOCC1)c1ccccc1	/	/	/	/	/	105	/	/	/
CN1CCN(/N=C/c2ccc(N(c3ccccc3)c3ccccc3)cc2)CC1	153*	16	22	20	106	/	151	34	98
C/C=C(/CCC1NCCc2c1[nH]c1ccccc21)[Si](C)(C)C (stereo not drawn)	/	/	/	/	/	96	/	/	/
Cc1ccc(-n2[nH]c(C)c(C=NCc3ccncc3)c2=O)cc1	125	26	-15	10	130*	101	98	1	102
CC(=O)c1cccc(OCC(O)CNCC2COc3ccccc3O2)c1 (stereo not drawn)	90	-20	7	-4	85	105	/	/	/
Cc1nc(N=C(N)N)nc2ccccc12	77	-11	-5	-10	75*[inhibitor]	105	107	19	101
O=C(COC(=O)c1ccc(O)cc1O)NC1CC1	/	/	17	-10	/	106	/	/	/
O=S1(=O)CCN(C2CC2)CC1	/	/	/	/	/	104	/	/	/
